# In paper PMC5625158 (Pharmacology Research & Perspectives, 2017):
# How the values were obtained:
# [1] = test system: obese ZSF1 rats; assay: Kidney collagen I and III protein by immunohistochemistry in ZSF1 rats; format: in vivo, rat; conditions: 400 mg/kg/day, versus obese vehicle
# Summary of the method: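 Kidneys were taken at study end, formalin-fixed and paraffin-embedded, then deparaffinized and rehydrated. Sections were stained with rabbit polyclonal anti-collagen I (2 ug/mL) or anti-collagen III (3 ug/mL), developed with an HRP-polymer kit and counterstained with hematoxylin. Whole slides were scanned at 20x, and positive stain area was quantified by a colour-deconvolution algorithm. Dosing was in diet for 28 weeks.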
# [2] = test system: obese ZSF1 rats; assay: Kidney fibrosis marker gene expression by RT-PCR in ZSF1 rats; format: in vivo, rat; conditions: dose not given
# Summary of the method: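 Kidney cortex was snap-frozen, homogenized in TRIzol and column-purified for RNA. A 2 µg RNA sample was reverse-transcribed, and rat TaqMan probes were used for qPCR. Ct values were normalized to the geomean of POLR2A and B2M and quantified by the 2^-ΔΔCT method relative to the obese vehicle group. Treatment was in diet for 28 weeks (n = 12 per obese group).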
# [3] = test system: obese ZSF1 rats; assay: Kidney histology in ZSF1 rats; format: in vivo, rat
# Summary of the method: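 At study end, both kidneys were formalin-fixed, paraffin-embedded and stained with H&E, PAS and Masson's trichrome for light microscopy. Tubular, interstitial, vascular and glomerular changes were graded 0–5 (normal to severe). Collagen deposition was graded 0–5 by blue-stained area size and intensity. Group sizes were n = 8 lean and n = 12 per obese group, with 28 weeks of diet dosing.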
# [4] = Body weight, food and water intake in ZSF1 rats; format: in vivo, rat; conditions: data not shown
# Summary of the method: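 Male obese ZSF1 rats received the test compound in a medicated chow diet from 16 weeks of age for 28 weeks. Before each collection they were acclimated for at least 3 days to single housing in metabolic cages. Body weight and food and water consumption were recorded at every urine and blood collection, at weeks −2, 1, 2, 4, 6, 8, 12, 16, 21, 24 and 28.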
# [5] = test system: αvβx integrins; assay: Thermal shift assay, αvβx integrins; format: binding; conditions: Fig. S1B
# Summary of the method: (§1)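 Differential scanning fluorimetry was run on a real-time PCR instrument. Recombinant integrins (the α1β1–αIIbβ3 panel was recombinant human) were reconstituted in assay buffer with Sypro orange, and test compound was added at 20 µM. ΔTm was calculated against a DMSO control. Runs were in triplicate across three independent experiments.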
# [6] = test system: α1β1, α2β1, α3β1, α4β1, α6β1, α9β1, α10β1, α11β1, and αIIbβ3 integrins; assay: Thermal shift assay; format: binding, Human; conditions: Twenty μM MK‐0429
# Summary of the method: as §1
# [7] = target: αvβ3 (Homo sapiens, UniProt P05106+P06756); conditions: ref Hutchinson et al. 2003; cited from earlier work
# [8] = test system: platelet aggregation; conditions: ref Hutchinson et al. 2003; cited from earlier work
# [9] = test system: men with hormone‐refractory prostate cancer and bone metastases; conditions: ref Rosenthal et al. 2010; cited from earlier work
# [10] = test system: human podocytes; assay: Podocyte cell viability; format: cell-based; conditions: 48 h treatment, unpublished data
# [11] = test system: Human primary kidney fibroblasts (HPKF); assay: Kidney fibroblast fibrosis assay; format: cell-based
# Summary of the method: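 Primary human kidney fibroblasts were grown on collagen I-coated plates at 37°C in 5% CO2 and serum-starved overnight. They were then given various concentrations of test compound for 24 h. In TGF-β arms, compound was added 1 h before recombinant human TGF-β1 (5 ng/mL final, 24 h). Marker mRNA was measured by RNA extraction, reverse transcription and real-time PCR.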
# [12] = test system: obese ZSF1 rats; assay: Renal function in obese ZSF1 rat diabetic nephropathy model; format: in vivo; conditions: for Urinary protein/creatinine ratio (UPCR): 28 weeks
# [13] = test system: osteoplastic bone resorption; conditions: ref Hutchinson et al. 2003; cited from earlier work
# [14] = test system: postmenopausal women with osteoporosis; conditions: cited from earlier work
# [15] = test system: liver and lung fibrosis; conditions: ref Henderson et al. 2013; cited from earlier work
# Sequence of αvβ3 (P06756 31-992 limits assumed): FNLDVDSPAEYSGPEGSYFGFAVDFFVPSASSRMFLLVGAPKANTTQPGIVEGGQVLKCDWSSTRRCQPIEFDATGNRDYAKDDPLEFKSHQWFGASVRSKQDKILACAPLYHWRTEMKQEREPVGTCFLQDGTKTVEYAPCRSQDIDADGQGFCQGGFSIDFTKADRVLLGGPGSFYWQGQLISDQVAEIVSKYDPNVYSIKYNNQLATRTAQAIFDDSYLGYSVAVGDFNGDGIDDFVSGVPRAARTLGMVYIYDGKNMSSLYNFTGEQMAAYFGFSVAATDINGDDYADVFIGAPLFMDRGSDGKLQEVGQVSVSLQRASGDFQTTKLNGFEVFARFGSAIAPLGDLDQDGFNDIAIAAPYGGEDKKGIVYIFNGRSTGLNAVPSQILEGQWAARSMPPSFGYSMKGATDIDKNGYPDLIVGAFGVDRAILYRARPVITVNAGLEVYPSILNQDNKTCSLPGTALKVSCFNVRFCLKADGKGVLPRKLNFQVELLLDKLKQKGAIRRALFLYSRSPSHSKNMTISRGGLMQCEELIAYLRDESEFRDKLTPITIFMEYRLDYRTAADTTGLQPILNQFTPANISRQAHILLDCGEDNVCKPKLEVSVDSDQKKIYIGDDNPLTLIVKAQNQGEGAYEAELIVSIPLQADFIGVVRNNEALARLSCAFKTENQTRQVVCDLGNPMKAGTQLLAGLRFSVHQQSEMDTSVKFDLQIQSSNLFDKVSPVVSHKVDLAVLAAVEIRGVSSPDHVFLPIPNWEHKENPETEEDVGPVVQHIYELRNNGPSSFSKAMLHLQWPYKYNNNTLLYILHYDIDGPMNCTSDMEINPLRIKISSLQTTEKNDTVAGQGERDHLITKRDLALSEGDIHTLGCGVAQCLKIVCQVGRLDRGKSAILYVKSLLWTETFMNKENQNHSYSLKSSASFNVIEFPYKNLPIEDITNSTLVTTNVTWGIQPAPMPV
# Sequence of αvβ3 (P05106 27-718 limits assumed): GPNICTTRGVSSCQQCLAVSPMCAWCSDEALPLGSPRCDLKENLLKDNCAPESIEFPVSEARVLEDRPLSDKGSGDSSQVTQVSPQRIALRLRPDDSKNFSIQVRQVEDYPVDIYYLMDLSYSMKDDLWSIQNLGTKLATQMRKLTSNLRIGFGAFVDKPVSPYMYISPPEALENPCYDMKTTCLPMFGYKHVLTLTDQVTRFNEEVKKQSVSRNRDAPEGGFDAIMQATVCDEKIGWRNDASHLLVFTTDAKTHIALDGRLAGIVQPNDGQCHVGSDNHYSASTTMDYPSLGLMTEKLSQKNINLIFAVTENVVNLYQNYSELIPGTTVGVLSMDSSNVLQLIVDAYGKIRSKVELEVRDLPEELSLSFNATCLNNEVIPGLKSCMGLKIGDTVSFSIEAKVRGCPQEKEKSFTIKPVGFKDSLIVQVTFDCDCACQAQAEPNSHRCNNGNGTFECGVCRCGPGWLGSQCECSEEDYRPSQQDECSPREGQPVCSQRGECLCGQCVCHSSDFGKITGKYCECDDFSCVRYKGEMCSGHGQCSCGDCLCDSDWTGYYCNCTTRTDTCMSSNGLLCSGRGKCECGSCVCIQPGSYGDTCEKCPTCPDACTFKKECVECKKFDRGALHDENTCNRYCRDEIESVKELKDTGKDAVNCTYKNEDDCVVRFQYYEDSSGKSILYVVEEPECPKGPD
structure (smiles),measurement,setting,value
COc1ccc([C@H](CC(=O)O)N2CCN(CCCc3ccc4c(n3)NCCC4)C2=O)cn1 [MK‐0429],"Decrease of Type I collagen positive stain (% of area), kidney IHC",[1],significantly decreased
same,"Decrease of Type III collagen positive stain (% of area), kidney IHC",[1],significantly decreased
same,"αSMA mRNA expression, kidney",[2],significantly decreased
same,Glomerular injury score,"[3]; 0–5 scale, data not shown",no significant effect
same,Tubular injury score,"[3]; 0–5 scale, data not shown",no significant effect
same,Body weight,[4],no significant effects
same,Food intake,[4],no significant effects
same,Water intake,[4],no significant effects
same,Shift of melting temperatures of αvβx integrins,[5],dramatic shift
same,Binding to other integrins (thermal shift assay),[6],does not bind and No
same,αvβ3 ligand binding,[7],inhibits
same,Activity in platelet aggregation assay,[8],inactive
same,Bone turnover,[9],significantly reduced
same,Effect on cell viability,[10],without affecting cell viability
same,Expression of Collagen type I alpha‐1 chain (Col IA1),[11]; HPKF ± TGF‐β,partially inhibited
same,Expression of connective tissue growth factor (CTGF),[11]; HPKF ± TGF‐β,strongly suppressed
same,Expression of α‐smooth muscle actin (αSMA),[11]; HPKF ± TGF‐β,partially inhibited
same,IC50,"[11]; read-out: Inhibition of PAI‐1 gene expression IC50, HPKF, absence of TGF‐β, 24 h",56.5 nM
same,Urinary protein/creatinine ratio (UPCR),[12]; 400 mg/kg/day in diet,significantly later onset in its effects to reduce
same,Osteoplastic bone resorption,[13],inhibits
same,Bone mineral density at spine and hip (multiple endpoints),"[14]; phase II, postmenopausal women with osteoporosis, ref Murphy et al. 2005",improvement
same,Tolerability in Phase II trials,"[14]; ref Hutchinson et al. 2003, Coleman et al. 2004, Murphy et al. 2005, Rosenthal et al. 2010",well tolerated
"CCOC(=O)[C@H](CCc1ccccc1)N[C@@H](C)C(=O)N1CCC[C@H]1C(=O)O [Enalapril, enalapril]",Kidney fibrosis score (Masson's trichrome),"[3]; 10 mg/kg/day, 28 weeks, versus obese vehicle",significantly decreased
same,Urinary protein/creatinine ratio (UPCR),[12]; 10 mg/kg/day in diet,significantly decreased
same,Glomerular filtration rate (GFR),[12]; enalapril 10 mg/kg/day in diet,improvement
CC(C)(C)c1cc(Br)cc([C@H](CC(=O)O)NC(=O)CNC(=O)c2cc(O)cc(NC3=NCC(O)CN3)c2)c1 (some centres unmarked) [CWHM12],Liver and lung fibrosis,[15],attenuated
